This is an account of results in ChEMBL document CHEMBL1146093, “Identification of ellagic acid as potent inhibitor of protein kinase CK2: a successful example of a virtual screening application” (J Med Chem, 2006).

In test [1] the target is Tyrosine-protein kinase Lyn (Rattus norvegicus, UniProt Q07014). The experiment in a line: Inhibition of rat spleen Lyn. The test is classed as tissue-based. The method, boiled down: (§1)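 Each kinase's activity was measured by a method given in the Supporting Information. IC50 values are means of at least three independent experiments, with SEM never above 15%.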
Another test concerns FEPD. The experiment in a line: Antiproliferative activity against FEPD by MTT assay. The test is classed as functional, Homo sapiens. The method, boiled down: (§2)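 MTT viability in ALCL lines cultured 48 h with or without compound at 5-100 × 10^-6 M. Viability is expressed relative to DMSO-treated control cells, set at 1.0. Values are means of triplicate cultures.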
Background: Formazan colour is commonly taken as a measure of viable cells.

Test [2] is described as follows: Inhibition of rat liver CK2. The method, boiled down: as §1
In test [3] the target is cAMP-dependent protein kinase (PKA) (Homo sapiens, UniProt P22694+P17612+P22612). As to the kind of experiment: Inhibition of PKA. It counts as protein assay. The method, boiled down:
as §1

Test [4] has as its target T1, NPM/ALK (Nucleophosmin/ALK tyrosine kinase receptor) (Homo sapiens) (UniProt Q9UM73+P06748). The experiment in a line: Antiproliferative activity against SR786 expressing NPM-ALK by MTT assay. The test is classed as functional. To be noted: concentration not given here. The method, boiled down:
as §2

For test [5], the target named is Proto-oncogene tyrosine-protein kinase receptor Ret (Homo sapiens, UniProt P07949). The experiment in a line: Inhibition of RET. Summed up: as §1
The target of test [6] is NPM/ALK (Nucleophosmin/ALK tyrosine kinase receptor) (Homo sapiens, UniProt Q9UM73). As to the kind of experiment: Inhibition of NPM-ALK. The test is classed as protein assay. The method, boiled down: as §1
Test [7] has as its target Dual specificity tyrosine-phosphorylation-regulated kinase 1A (Homo sapiens, UniProt Q13627). As to the kind of experiment: Inhibition of human recombinant DYRK1a. The method, boiled down:
as §1

The target of test [8] is T1, NPM/ALK (Nucleophosmin/ALK tyrosine kinase receptor) (Homo sapiens). The experiment in a line: Antiproliferative activity against SUDHL1 expressing NPM-ALK by MTT assay. The test is classed as functional. To be noted: concentration not given here. The method, boiled down: as §2
The target in test [9] is Tyrosine-protein kinase SYK (Rattus norvegicus, UniProt Q64725). The experiment in a line: Inhibition of rat spleen SYK. It counts as tissue-based. Summed up: as §1
The target of test [10] is T2, Receptor-type tyrosine-protein kinase FLT3 (Homo sapiens, UniProt P36888).
T2 sequence (P36888 whole entry): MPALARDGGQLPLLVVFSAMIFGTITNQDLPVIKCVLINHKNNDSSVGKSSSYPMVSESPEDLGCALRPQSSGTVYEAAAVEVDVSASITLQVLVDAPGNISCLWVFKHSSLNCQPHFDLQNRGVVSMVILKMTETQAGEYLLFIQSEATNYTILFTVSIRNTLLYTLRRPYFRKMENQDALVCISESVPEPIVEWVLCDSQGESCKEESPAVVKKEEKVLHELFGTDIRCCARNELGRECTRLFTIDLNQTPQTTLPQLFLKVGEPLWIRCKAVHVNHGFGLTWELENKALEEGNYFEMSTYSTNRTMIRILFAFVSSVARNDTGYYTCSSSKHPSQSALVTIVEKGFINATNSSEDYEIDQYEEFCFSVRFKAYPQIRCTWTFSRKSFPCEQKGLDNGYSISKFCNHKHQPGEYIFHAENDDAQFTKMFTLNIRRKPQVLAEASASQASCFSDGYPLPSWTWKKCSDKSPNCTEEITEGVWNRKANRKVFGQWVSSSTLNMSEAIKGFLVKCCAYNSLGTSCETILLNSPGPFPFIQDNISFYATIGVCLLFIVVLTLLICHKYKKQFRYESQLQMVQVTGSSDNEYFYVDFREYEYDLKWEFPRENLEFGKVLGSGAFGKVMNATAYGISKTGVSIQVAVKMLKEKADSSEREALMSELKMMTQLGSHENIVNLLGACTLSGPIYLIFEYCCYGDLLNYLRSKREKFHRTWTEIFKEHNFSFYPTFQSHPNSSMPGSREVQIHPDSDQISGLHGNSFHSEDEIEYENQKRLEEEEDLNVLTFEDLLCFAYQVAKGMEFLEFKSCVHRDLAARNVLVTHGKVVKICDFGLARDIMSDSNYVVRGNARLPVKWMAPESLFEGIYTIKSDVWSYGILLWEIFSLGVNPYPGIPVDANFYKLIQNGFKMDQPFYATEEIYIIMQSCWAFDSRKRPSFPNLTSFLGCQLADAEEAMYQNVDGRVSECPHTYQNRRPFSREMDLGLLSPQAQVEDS
The experiment in a line: Inhibition of FLT3. Summed up:
as §1

The nature of test [11]: Inhibition of rat liver CK1. The method, boiled down: as §1
The target of test [12] is Tyrosine-protein kinase CSK (Rattus norvegicus, UniProt P32577). As to the kind of experiment: Inhibition of rat spleen CSK. The test is classed as tissue-based. Summed up:
as §1

The target in test [13] is Tyrosine-protein kinase Fgr (Rattus norvegicus, UniProt Q6P6U0). The experiment in a line: Inhibition of rat spleen FGR. The test is classed as tissue-based. The method, boiled down:
as §1

In test [14] the target is T1, NPM/ALK (Nucleophosmin/ALK tyrosine kinase receptor) (Homo sapiens). The experiment in a line: Antiproliferative activity against KARPAS299 expressing NPM-ALK by MTT assay. It counts as functional. To be noted: concentration not given here. The method, boiled down: as §2
Test [15] addresses Glycogen synthase kinase-3 beta (Homo sapiens, UniProt P49841). As to the kind of experiment: Inhibition of human recombinant GSK3-beta. The method, boiled down:
as §1

T1 sequence (P06748 whole entry partner): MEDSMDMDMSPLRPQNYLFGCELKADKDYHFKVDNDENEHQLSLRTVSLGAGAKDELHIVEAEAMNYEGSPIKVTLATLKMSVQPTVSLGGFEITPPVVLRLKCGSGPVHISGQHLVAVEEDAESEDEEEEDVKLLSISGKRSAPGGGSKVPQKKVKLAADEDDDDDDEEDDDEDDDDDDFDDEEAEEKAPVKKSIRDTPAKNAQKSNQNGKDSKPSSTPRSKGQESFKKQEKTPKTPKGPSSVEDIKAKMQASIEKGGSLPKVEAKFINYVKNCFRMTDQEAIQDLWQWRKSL
T1 sequence (Q9UM73 19-1620 limits assumed): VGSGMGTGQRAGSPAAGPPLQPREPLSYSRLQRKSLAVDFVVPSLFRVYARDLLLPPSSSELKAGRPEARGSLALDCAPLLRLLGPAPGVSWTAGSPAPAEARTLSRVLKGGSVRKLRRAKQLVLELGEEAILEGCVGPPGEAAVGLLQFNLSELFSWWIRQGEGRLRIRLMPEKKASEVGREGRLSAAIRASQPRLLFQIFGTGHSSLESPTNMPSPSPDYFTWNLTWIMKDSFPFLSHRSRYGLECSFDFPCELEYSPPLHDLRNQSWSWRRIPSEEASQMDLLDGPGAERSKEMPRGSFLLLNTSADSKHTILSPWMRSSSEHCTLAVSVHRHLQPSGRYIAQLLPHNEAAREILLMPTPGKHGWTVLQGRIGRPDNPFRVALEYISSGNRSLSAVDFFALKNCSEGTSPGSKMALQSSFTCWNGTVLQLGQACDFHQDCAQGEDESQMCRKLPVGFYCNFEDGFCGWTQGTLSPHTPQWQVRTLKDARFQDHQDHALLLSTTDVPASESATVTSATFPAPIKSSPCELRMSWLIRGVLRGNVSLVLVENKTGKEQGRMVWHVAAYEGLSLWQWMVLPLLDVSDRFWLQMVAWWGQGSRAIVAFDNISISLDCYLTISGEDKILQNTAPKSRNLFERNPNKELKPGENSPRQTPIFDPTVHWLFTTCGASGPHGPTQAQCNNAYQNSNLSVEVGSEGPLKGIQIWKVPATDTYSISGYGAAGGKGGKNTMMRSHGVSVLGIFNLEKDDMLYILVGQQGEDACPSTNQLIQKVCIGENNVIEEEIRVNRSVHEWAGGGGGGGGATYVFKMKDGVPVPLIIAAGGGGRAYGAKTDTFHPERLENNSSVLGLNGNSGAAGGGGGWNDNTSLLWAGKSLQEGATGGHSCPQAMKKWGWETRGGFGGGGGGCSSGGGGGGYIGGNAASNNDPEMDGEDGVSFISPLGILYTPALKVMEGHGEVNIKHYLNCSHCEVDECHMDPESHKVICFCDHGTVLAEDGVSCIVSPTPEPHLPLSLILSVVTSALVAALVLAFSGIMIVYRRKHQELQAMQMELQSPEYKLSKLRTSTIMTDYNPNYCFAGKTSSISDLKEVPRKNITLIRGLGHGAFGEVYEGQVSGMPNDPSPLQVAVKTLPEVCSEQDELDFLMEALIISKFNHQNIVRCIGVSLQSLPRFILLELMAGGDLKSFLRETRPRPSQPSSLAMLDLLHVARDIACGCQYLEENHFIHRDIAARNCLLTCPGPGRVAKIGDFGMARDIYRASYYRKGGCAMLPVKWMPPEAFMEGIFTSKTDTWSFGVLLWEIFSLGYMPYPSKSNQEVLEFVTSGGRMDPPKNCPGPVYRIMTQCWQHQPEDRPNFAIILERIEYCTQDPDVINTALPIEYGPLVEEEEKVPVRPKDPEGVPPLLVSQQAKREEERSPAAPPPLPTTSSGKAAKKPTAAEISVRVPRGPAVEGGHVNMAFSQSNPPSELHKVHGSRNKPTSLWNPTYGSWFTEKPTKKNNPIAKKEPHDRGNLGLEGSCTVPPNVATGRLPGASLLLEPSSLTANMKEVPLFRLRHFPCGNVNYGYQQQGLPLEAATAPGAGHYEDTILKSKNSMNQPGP
Chain of Tyrosine-protein kinase SYK (Q64725 whole entry): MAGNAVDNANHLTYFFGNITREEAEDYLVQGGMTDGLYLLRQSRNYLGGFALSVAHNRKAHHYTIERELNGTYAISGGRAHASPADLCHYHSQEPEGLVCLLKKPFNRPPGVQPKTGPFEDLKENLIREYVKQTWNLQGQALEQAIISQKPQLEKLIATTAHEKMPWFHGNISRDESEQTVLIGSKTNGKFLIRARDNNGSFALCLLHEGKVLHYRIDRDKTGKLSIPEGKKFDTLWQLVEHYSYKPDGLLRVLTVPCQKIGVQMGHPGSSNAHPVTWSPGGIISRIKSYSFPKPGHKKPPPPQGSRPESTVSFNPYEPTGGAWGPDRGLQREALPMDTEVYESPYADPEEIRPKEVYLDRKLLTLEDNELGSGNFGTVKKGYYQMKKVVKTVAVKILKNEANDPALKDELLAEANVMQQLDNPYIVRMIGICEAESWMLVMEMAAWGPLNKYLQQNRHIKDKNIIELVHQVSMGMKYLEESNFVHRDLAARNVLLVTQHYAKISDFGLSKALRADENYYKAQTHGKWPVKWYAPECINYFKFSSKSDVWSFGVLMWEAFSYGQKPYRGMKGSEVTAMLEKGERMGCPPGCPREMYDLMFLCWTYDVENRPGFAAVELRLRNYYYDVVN
Chain of Tyrosine-protein kinase Fgr (Q6P6U0 whole entry): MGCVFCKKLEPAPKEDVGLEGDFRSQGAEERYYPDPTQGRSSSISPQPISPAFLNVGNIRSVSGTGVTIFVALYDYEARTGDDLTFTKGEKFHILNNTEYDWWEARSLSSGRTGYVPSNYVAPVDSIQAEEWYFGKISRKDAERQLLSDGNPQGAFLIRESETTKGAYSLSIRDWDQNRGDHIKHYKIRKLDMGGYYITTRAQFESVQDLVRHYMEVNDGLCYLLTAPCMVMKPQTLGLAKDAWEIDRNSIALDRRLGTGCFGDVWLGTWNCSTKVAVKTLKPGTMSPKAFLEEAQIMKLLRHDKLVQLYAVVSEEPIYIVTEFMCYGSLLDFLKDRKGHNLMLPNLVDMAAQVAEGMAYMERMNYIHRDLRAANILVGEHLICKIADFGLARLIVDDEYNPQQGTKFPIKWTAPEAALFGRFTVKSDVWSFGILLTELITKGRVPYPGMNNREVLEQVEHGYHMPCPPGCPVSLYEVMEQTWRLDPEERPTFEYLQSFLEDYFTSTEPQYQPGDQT
Chain of Tyrosine-protein kinase CSK (P32577 whole entry): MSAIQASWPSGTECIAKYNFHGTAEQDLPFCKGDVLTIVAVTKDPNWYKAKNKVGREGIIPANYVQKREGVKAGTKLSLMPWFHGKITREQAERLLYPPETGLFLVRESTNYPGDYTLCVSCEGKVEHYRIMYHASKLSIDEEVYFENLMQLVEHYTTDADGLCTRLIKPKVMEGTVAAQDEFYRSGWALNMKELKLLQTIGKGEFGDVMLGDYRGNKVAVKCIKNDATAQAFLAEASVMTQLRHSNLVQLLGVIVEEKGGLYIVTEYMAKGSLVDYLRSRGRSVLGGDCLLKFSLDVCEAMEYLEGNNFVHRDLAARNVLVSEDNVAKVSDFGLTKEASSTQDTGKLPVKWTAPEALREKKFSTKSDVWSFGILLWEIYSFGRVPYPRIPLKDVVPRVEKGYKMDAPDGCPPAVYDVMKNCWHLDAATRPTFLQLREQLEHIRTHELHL
Chain of Tyrosine-protein kinase Lyn (Q07014 whole entry): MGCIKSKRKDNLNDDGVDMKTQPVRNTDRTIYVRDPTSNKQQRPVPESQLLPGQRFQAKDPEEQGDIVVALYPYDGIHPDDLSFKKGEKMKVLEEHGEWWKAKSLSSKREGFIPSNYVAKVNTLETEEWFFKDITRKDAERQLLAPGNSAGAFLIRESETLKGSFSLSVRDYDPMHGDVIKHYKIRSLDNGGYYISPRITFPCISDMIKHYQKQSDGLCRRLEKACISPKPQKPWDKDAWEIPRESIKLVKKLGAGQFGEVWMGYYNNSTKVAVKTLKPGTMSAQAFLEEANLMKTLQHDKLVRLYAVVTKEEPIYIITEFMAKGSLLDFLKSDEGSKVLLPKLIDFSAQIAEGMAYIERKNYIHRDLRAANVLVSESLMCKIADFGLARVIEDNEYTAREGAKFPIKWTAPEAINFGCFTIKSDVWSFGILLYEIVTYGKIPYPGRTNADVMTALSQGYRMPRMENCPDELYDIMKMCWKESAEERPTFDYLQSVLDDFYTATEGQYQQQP
Chain of Glycogen synthase kinase-3 beta (P49841 whole entry): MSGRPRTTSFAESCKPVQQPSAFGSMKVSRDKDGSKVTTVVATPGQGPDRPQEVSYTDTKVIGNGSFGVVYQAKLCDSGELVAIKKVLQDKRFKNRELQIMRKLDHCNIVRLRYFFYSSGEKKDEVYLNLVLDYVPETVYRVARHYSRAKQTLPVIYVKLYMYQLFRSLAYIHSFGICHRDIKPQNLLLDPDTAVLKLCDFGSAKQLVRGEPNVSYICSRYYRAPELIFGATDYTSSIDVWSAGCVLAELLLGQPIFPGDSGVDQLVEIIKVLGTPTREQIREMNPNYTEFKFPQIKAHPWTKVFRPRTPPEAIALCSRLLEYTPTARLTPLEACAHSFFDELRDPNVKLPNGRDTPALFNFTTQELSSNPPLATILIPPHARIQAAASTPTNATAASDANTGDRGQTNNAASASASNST

Take `O=c1oc2c(O)c(O)cc3c(=O)oc4c(O)c(O)cc1c4c23` [ELLAGIC ACID]: the IC50 is 2.9 µM in test [1]; 0.04 µM in [2]; 3.5 µM in test [3]; over 40 µM in test [5]; over 40 µM in test [6]; over 40 µM in test [7]. For the same compound, the IC50 in test [9] is 4.3 µM; in [10], over 40 µM; in test [11], 13 µM; in test [12], over 40 µM; in test [13] it was 9.4 µM; in [15], 7.5 µM. This compound yielded an Inhibition in the test with FEPD of 70%. The same compound gave an inhibition constant Ki in test [2] of 0.02 µM. The inhibition was 40% in test [4], 85% in test [8] and 60% in [14].

One may read the IC50 as the concentration that inhibits the measured activity by half. The Inhibition is the share of the control response that was lost under treatment. A word on the Ki: it is the equilibrium dissociation constant of an inhibitor or competing ligand from its target. Read a low Ki as tighter binding. Broadly, the inhibition is the percentage by which the read-out fell short of the control. A higher inhibition goes with a response far below the control.
